Compounds with a hit are over-represented: about 3% of the library has one in this group of screens.
Cneo AK release = causes C. neoformans cell lysis; adenylate kinase release luminescence, 4 h; normalised: neutral wells 0, clomiphene wells 100; lysis activity, % at 15 µM; hit rate 0.2% among 360,000; AID 651654;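 active = mean lysis activity across replicates of at least 80%, whatever share of replicates individually reach that level; inactive = mean lysis activity below 80%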
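Material – log-phase Cryptococcus neoformans yeast cells · Input – 5 × 10^6 yeast cells/mL · Medium – fresh YPD growth medium · Doses – single compound concentration per well · Timing – static 4 h at 37 °C with compound, 1 h detection · Detection – adenylate kinase release luminescence · Read-out – signal increase indicating cell lysis · Control set – Clomiphene as positive lysis control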
S100A4 inh HTS = inhibitors of human S100A4 binding to myosin IIA peptide | S100A4/TAMRA-MyoIIA peptide fluorescence polarization | inhibition, % at 10.7 µM | AID 652163 | hit rate 0.14% among 360,000 | P26447;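 active = mean inhibition of at least 70% across replicates, with every replicate also reaching that level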
Target sequence (P26447 whole entry, looked up): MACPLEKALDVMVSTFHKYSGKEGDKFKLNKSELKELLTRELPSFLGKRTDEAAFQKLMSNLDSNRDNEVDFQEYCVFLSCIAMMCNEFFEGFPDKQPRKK
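Material: S100A4 monomer protein / Buffer or medium: 50 mM HEPES pH 7.2, 10 mM CaCl2, 100 mM KCl / Times: 5 min incubation before reading / Benchmarks: neutral control DMSO, positive control TFP / Reagent: labelled myosin peptide probe, 5 nM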
Statin myotox sup = suppression of simvastatin myotoxicity; rescue of ATP level, % at 7.49 µM; hit rate 0.78% among 330,000; C2C12 myotubes + simvastatin, ATP luminescence, 48 h; scaled: DMSO 0, geranylgeraniol control 100; AID 602340;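 active = mean ATP rescue above about 67%, or every replicate alone reaching that limit, limit read from the data, passing the limit was not always enough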;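 also: myotubes were challenged with 10 µM simvastatin during compound exposure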
SIRT5 block = blocks human SIRT5 desuccinylation of peptide. Q9NXA8. Purified SirT5, succinyl-peptide AMC, trypsin-coupled fluorescence. inhibition, % at 15 µM. hit rate 1.1% among 330,000. AID 652115; in the data active = inhibition above about 15%
Target sequence (Q9NXA8 whole entry, looked up): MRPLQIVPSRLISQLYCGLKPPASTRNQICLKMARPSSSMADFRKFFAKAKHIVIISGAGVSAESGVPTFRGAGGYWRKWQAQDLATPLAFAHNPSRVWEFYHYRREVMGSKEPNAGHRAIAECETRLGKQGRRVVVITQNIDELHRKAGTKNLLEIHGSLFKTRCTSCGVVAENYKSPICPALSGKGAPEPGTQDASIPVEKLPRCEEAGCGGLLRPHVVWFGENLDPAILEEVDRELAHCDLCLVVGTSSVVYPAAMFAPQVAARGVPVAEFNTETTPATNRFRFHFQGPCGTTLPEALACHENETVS
PGC1a acetyl inh = modulators of PGC1a acetylation; U2OS PGC1a acetylation, AlphaScreen anti-acetyl-lysine; with virally co-expressed GCN5 acetyltransferase; inhibition, % at 15.6 µM; hit rate 0.17% among 350,000;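 active = every replicate shows inhibition of at least 40%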;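 also: 0% = neutral control wells and 100% = positive control wells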
Ecoli rRNA inh = selective bacterial rRNA inhibition in E. coli; E. coli WT GFP vs humanized-ribosome RFP mutants, fluorescence, 24 h; stronger effect = lower value; DMSO median 0, no signal -100; GFP signal change (wild-type ribosome), % (concentration not given with the values); hit rate 1.6% among 350,000; AID 720706;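 active = significant combined selectivity score with lowered wild-type GFP, culture density cut under 30%, mutant RFP and density less affected; inactive = any of these conditions unmet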
* = called active by the depositor; · = not tested or not shown; ! = not active in a repeat.

SMILES	Cneo AK release	S100A4 inh HTS	Statin myotox sup	SIRT5 block	PGC1a acetyl inh	Ecoli rRNA inh
CC(Oc1ccc2c3c(c(=O)oc2c1)CCC3)C(=O)N[C@@H](Cc1ccccc1)C(=O)O (some centres undefined)	-1	3	-2	·	75*	·
C[C@H]1CN([C@@H](C)CO)C(=O)Cc2cc(NC(=O)Cc3ccccc3)ccc2O[C@@H]1CN(C)C(=O)Nc1ccc(F)cc1	1	-3	1	3	0	4
COc1ccc(C(=O)Nc2ccc(S(=O)(=O)N3CCCC3)cc2)cc1	·	-11	·	-1	-8	-32*
Nc1nn2c(-c3ccccc3)cc(=O)[nH]c2c1N=Nc1ccc(Br)cc1	·	-4	·	-3	·	-29*
CCCn1cc(S(=O)(=O)c2ccc(Cl)cc2)c(=O)c2cc(OC)ccc21	0	-2	10	0	-1	-28*
CC(=O)Nc1ccc(NC2=C/C(=N/S(=O)(=O)c3cccs3)c3ccccc3C2=O)cc1	·	-1	·	-3	70*	5
CC(C)NC(=O)Nc1ccc2c(c1)CC(=O)N([C@H](C)CO)C[C@H](C)[C@H](CN(C)Cc1ccc(Oc3ccccc3)cc1)O2	2	-3	36	2	-5	-8
CCNC(=O)/C(=C/c1ccc2c(c1)OCO2)NC(=O)c1ccc(Br)cc1	0	·	79*	·	8	·
CCOc1ccc(S(=O)(=O)N(C)c2ccc(OCC(=O)Nc3ccc4[nH]c(=O)[nH]c4c3)cc2)cc1	-1	-3	-9	-1	·	-32*
CC(C)=NNc1nc2c(c(=O)[nH]c(=O)n2C)n1CCCc1ccccc1	-2	-4	-3	0	-3	6
CC(C)NC(=O)N(C)C[C@@H]1OCCCC[C@@H](C)Oc2ccc(NC(=O)CCC(F)(F)F)cc2C(=O)N([C@@H](C)CO)C[C@@H]1C	0	5	·	-3	2	4
Cc1ccc(Cl)cc1NC(=S)N(C)N	3	-10	-1	-1	5	16
C[C@H]1CCCCO[C@H](CN(C)C(=O)Cc2ccccc2)[C@@H](C)CN([C@@H](C)CO)C(=O)c2cc(NC(=O)CCCN(C)C)ccc2O1	-6	2	·	-1	-2	-1
CCC12CC3CC(C1)CC(C(=O)NNC(N)=O)(C3)C2	-3	-2	106*	1	13	4
Cc1ccc(S(=O)(=O)N(C)C[C@H]2OCCCC[C@H](C)Oc3ccc(NS(=O)(=O)c4ccc(Cl)cc4)cc3C(=O)N([C@@H](C)CO)C[C@@H]2C)cc1	4	-11	30	24*	-3	-1
O=C(NCCOc1ccccc1)c1cc(C(=O)NCCOc2ccccc2)cc([N+](=O)[O-])c1	-1	·	·	·	-1	·
COc1ccc(CCNC(=O)c2ccc(N3CCCC3=O)cc2)cc1	2	·	114*	·	5	·
C[C@@H]1CCCCO[C@H](CN(C)Cc2ccc(C(=O)Nc3ccccc3N)cc2)[C@@H](C)CN([C@H](C)CO)C(=O)c2cc(N(C)C)ccc2O1	·	·	·	·	·	-1
COCCNC(=S)N(CCc1c(C)[nH]c2ccc(Cl)cc12)Cc1cccs1	-1	-4	-21	1	-13	-22*
C[C@H](CO)N1C[C@H](C)[C@H](CN(C)C(=O)Nc2ccc3c(c2)OCO3)OCCCC[C@H](C)Oc2ccc(NS(=O)(=O)c3ccccc3)cc2C1=O	6	2	·	7	-3	-3
CCOC(=O)N1CCN(C(=O)Cn2nc(C)c3sc4ccccc4c3c2=O)CC1	4	·	103*	·	6	·
COc1ccc(Oc2coc3c(CN(C)C)c(O)ccc3c2=O)cc1	-7	·	118*	·	-4	·
CN(C)CC(=O)N1[C@@H](C#N)[C@H](c2ccccc2-c2cccc(C(=O)N(C)C)c2)[C@@H]1CO	·	-23	·	0	1	3
CCC(=O)N(C)C[C@H]1Oc2ncc(C#CCC(C)C)cc2C(=O)N([C@@H](C)CO)C[C@@H]1C	-6	15	1	-1	8	0
COc1ccc(OC)c(S(=O)(=O)Oc2ccc(N)c3ccccc23)c1	-4	-2	-1	15*	-12	-18
SMILES	Cneo AK release	S100A4 inh HTS	Statin myotox sup	SIRT5 block	PGC1a acetyl inh	Ecoli rRNA inh
O=C(O)C1CCN(S(=O)(=O)Cc2ccccc2)CC1	2	0	12	1	2	12
COc1ccc(C(=O)Nc2ccccc2C(=O)NC(Cc2ccc(O)cc2)C(=O)NNC(=O)c2ccccc2Cl)cc1 (centres undefined)	-6	·	112*	·	-4	·
O=C1/C(=C/c2cccnc2)Sc2ccccc21	0	·	93*	·	-4	·
Clc1cccc(/C=N\Nc2nccs2)c1	2	-1	-7	-5	3	·
Cc1ccccc1S(=O)(=O)N1[C@H](C#N)[C@@H](c2ccc(C#CC3CCCC3)cc2)[C@@H]1CO	·	7	·	1	-9	0
C[C@@H]1CN([C@H](C)CO)C(=O)c2cc(/C=C/c3ccccc3)cnc2O[C@@H]1CN(C)S(C)(=O)=O	87*	14	-11	-16	-3	-1
CO[C@H]1CN(C)C(=O)c2ccc(NS(C)(=O)=O)cc2OC[C@H](C)NC[C@H]1C	0	-8	-9	-1	-9	1
CC(C)NC(=O)Nc1ccc2c(c1)C(=O)N([C@@H](C)CO)C[C@@H](C)[C@@H](CN(C)S(=O)(=O)c1ccccc1)OCCCC[C@H](C)O2	50	-1	·	3	105*	0
COc1ccc(OC)c(C2C(C(C)=O)=C(O)C(=O)N2c2ccc(O)cc2)c1 (centres undefined)	·	·	3	·	7	·
